Measurements: ChEMBL document CHEMBL3351814, “Discovery of selective hexapeptide agonists to human neuromedin U receptors types 1 and 2” (J Med Chem, 2014)
Active and inactive are the calls of the source. The calls are words filed in the database; no cut-off is given here. Where a SMILES comes first, the peptide text is derived from it. [ ]: non-standard residue; d: D form. The star is where a group is joined. Butanoyl(4-cHex) = O=C(CCCC1CCCCC1)*; Propanoyl(3-cHex) = O=C(CCC1CCCCC1)*; Butanoyl(4-Ph) = O=C(CCCc1ccccc1)*; Hydrocinnamoyl = O=C(CCc1ccccc1)*; Cha = N[C@@H](CC1CCCCC1)C(=O)O; Agb = N=C(N)NCC[C@H](N)C(=O)O; Agp = N=C(N)NC[C@H](N)C(=O)O; Chg = N[C@H](C(=O)O)C1CCCCC1; Nle = CCCC[C@H](N)C(=O)O; Dab = NCC[C@H](N)C(=O)O; Dap = NC[C@H](N)C(=O)O

These molecules were tested against Neuromedin-U receptor 2 (Homo sapiens, UniProt Q9GZQ4) (assay: Agonist activity at human NMUR2 expressed in HEK293 cells at 1 to 100 nM by calcium mobilization assay relative to NMU).
Chain of Neuromedin-U receptor 2 (Q9GZQ4 whole entry): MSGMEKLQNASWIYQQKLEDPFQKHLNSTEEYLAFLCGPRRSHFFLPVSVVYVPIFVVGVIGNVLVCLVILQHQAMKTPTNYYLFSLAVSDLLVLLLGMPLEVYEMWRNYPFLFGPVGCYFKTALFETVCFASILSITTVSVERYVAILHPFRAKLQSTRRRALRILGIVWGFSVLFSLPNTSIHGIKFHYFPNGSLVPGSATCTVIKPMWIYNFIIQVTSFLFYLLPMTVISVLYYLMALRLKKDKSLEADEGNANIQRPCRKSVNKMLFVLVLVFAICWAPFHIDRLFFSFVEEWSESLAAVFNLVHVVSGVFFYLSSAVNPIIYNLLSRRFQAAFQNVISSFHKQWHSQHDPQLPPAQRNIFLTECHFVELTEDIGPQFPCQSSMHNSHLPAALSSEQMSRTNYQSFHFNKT
Format: functional, cell-based
How it was run: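 HEK293 cells transiently transfected with human NMUR1 or NMUR2 plasmid (FuGENE6), reseeded 18 h post-transfection at 4.0 × 10^4 cells/well on poly-D-lysine. After 18 h, loaded 40 min with 4 μM Fluo-4-AM in HBSS/HEPES/probenecid buffer pH 7.4 with 1% FCS, then washed. Peptides in buffer with 0.05% BSA and 0.001% Triton X-100. Maximal FLIPR signal expressed as % of hNMU at 1000 nM.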
In the case of CC(C)C[C@H](NC(=O)CCc1ccccc1)C(=O)N[C@@H](Cc1ccccc1)C(=O)N[C@@H](CCCCN)C(=O)N1CCC[C@H]1C(=O)N[C@@H](CCCNC(=N)N)C(=O)N[C@@H](CC(N)=O)C(N)=O (Hydrocinnamoyl-LFKPRN-NH2), the Activity is reported as “inactive”.
For CC(C)C[C@H](NC(=O)CCc1ccccc1)C(=O)N[C@@H](Cc1ccccc1)C(=O)N[C@@H](CCNC(=N)N)C(=O)N1CCC[C@H]1C(=O)N[C@@H](CCCNC(=N)N)C(=O)N[C@@H](CC(N)=O)C(N)=O (Hydrocinnamoyl-LF[Agb]PRN-NH2), the Activity was “Active”.
In the case of CC(C)C[C@H](NC(=O)CCc1ccccc1)C(=O)N[C@@H](Cc1ccccc1)C(=O)N[C@@H](CNC(=N)N)C(=O)N1CCC[C@H]1C(=O)N[C@@H](CCCNC(=N)N)C(=O)N[C@@H](CC(N)=O)C(N)=O (Hydrocinnamoyl-LF[Agp]PRN-NH2), the Activity is reported as “Active”.
CC(C)C[C@H](NC(=O)CCc1ccccc1)C(=O)N[C@@H](Cc1ccccc1)C(=O)N[C@@H](CCN)C(=O)N1CCC[C@H]1C(=O)N[C@@H](CCCNC(=N)N)C(=O)N[C@@H](CC(N)=O)C(N)=O (Hydrocinnamoyl-LF[Dab]PRN-NH2) was tested, and the Activity was “Active”.
With CC(C)C[C@H](NC(=O)CCc1ccccc1)C(=O)N[C@@H](Cc1ccccc1)C(=O)N[C@@H](CN)C(=O)N1CCC[C@H]1C(=O)N[C@@H](CCCNC(=N)N)C(=O)N[C@@H](CC(N)=O)C(N)=O (Hydrocinnamoyl-LF[Dap]PRN-NH2) the Activity was “Active”.
For CC(C)C[C@H](NC(=O)CCc1ccccc1)C(=O)N[C@@H](CC1CCCCC1)C(=O)N[C@@H](CCCNC(=N)N)C(=O)N1CCC[C@H]1C(=O)N[C@@H](CCCNC(=N)N)C(=O)N[C@@H](CC(N)=O)C(N)=O (Hydrocinnamoyl-L[Cha]RPRN-NH2), the Activity was “Active”.
For CC(C)C[C@H](NC(=O)CCCc1ccccc1)C(=O)N[C@@H](Cc1ccccc1)C(=O)N[C@@H](CCCNC(=N)N)C(=O)N1CCC[C@H]1C(=O)N[C@@H](CCCNC(=N)N)C(=O)N[C@@H](CC(N)=O)C(N)=O ({Butanoyl(4-Ph)}-LFRPRN-NH2), the Activity was “Active”.
For CC(C)C[C@H](NC(=O)CCCC1CCCCC1)C(=O)N[C@@H](Cc1ccccc1)C(=O)N[C@@H](CCCNC(=N)N)C(=O)N1CCC[C@H]1C(=O)N[C@@H](CCCNC(=N)N)C(=O)N[C@@H](CC(N)=O)C(N)=O ({Butanoyl(4-cHex)}-LFRPRN-NH2), the Activity was “Active”.
For CC(C)C[C@H](NC(=O)CCC1CCCCC1)C(=O)N[C@@H](Cc1ccccc1)C(=O)N[C@@H](CCCNC(=N)N)C(=O)N1CCC[C@H]1C(=O)N[C@@H](CCCNC(=N)N)C(=O)N[C@@H](CC(N)=O)C(N)=O ({Propanoyl(3-cHex)}-LFRPRN-NH2), the Activity was “Active”.
For CC[C@H](C)[C@H](NC(=O)[C@H](CC(C)C)NC(=O)CCC1CCCCC1)C(=O)N[C@@H](CN)C(=O)N1CCC[C@H]1C(=O)N[C@@H](CCCNC(=N)N)C(=O)N[C@@H](CC(N)=O)C(N)=O ({Propanoyl(3-cHex)}-LI[Dap]PRN-NH2), the Activity was “Active”.
In the case of CC(C)C[C@H](NC(=O)CCC1CCCCC1)C(=O)N[C@@H](CC1CCCCC1)C(=O)N[C@@H](CCCNC(=N)N)C(=O)N1CCC[C@H]1C(=O)N[C@@H](CCCNC(=N)N)C(=O)N[C@@H](CC(N)=O)C(N)=O ({Propanoyl(3-cHex)}-L[Cha]RPRN-NH2), the Activity is reported as “Active”.
In the case of CC(C)C[C@H](NC(=O)CCC1CCCCC1)C(=O)N[C@@H](CC1CCCCC1)C(=O)N[C@@H](CN)C(=O)N1CCC[C@H]1C(=O)N[C@@H](CCCNC(=N)N)C(=O)N[C@@H](CC(N)=O)C(N)=O ({Propanoyl(3-cHex)}-L[Cha][Dap]PRN-NH2), the Activity is reported as “Active”.
CC(C)C[C@H](NC(=O)CCC1CCCCC1)C(=O)N[C@H](C(=O)N[C@@H](CN)C(=O)N1CCC[C@H]1C(=O)N[C@@H](CCCNC(=N)N)C(=O)N[C@@H](CC(N)=O)C(N)=O)C1CCCCC1 ({Propanoyl(3-cHex)}-L[Chg][Dap]PRN-NH2) was tested, and the Activity was “Active”.
For CCCC[C@H](NC(=O)[C@H](CC(C)C)NC(=O)CCC1CCCCC1)C(=O)N[C@@H](CN)C(=O)N1CCC[C@H]1C(=O)N[C@@H](CCCNC(=N)N)C(=O)N[C@@H](CC(N)=O)C(N)=O ({Propanoyl(3-cHex)}-L[Nle][Dap]PRN-NH2), the Activity was “Active”.
